Consider 3 compounds from paper PMC9295256 (Journal of medicinal chemistry, 2021).

Each structure is given as a SMILES string.

The nature of data set [1]: Brain protein binding, rapid equilibrium dialysis. The class given is in vitro ADME. As to conditions: mouse, mouse brain homogenate (dilution factor D = 5). The essentials:
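Mouse brain homogenate spiked to 500 ng/mL final (from a 10 µg/mL aqueous dilution of DMSO solution) was dialysed against DPBS across an 8 kDa cutoff membrane for 4 h at 37 °C with 250 rpm orbital shaking. Both chambers were sampled and quantified by LC–MS/MS. fu,d = receiver/donor, corrected to undiluted fu with D = 5. Done in triplicate.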
Background: Equilibrium dialysis compares concentrations on both sides of a semipermeable membrane.

Data set [2] is classed as in vitro ADME, mouse. As to conditions: CD-1 (source of the primary astrocytes), mouse.
The test system of data set [3] is co-culture of primary mouse astrocytes and immortalized mouse endothelial cells (bEnd3). The class given is in vitro ADME. Conditions: ratio of Pe values.
The target in another data set is human TOP (Homo sapiens, UniProt P52888). In words: Peptidase selectivity: thimet oligopeptidase, fluorogenic substrate. The class given is biochemical. As to conditions: eight-point concentration–response up to 300 μM; substrate 15 μM.
A further data set deals with human NEP (Homo sapiens, UniProt P08473). The experiment in a line: Peptidase selectivity: neprilysin, fluorogenic substrate. The class given is biochemical. Conditions: eight-point concentration–response up to 300 μM; substrate 10 μM.
A further data set concerns the target human ACE2 (Homo sapiens, UniProt Q9BYF1). In words: Peptidase selectivity: ACE2, fluorogenic substrate. The class given is biochemical. Conditions: eight-point concentration–response up to 300 μM; substrate 10 μM. The essentials: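 Recombinant human ACE2 was tested in artificial CSF at 37 °C with a 10 min preincubation of enzyme and test compound (from 30–50 mM DMSO stocks). Mca-Ala-Pro-Lys(Dnp) (10 µM) started the reaction, and fluorescence (320 nm excitation, 405 nm emission) was followed continuously for 20 min; n = 4.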

Data set [4] addresses human angiotensin-converting enzyme (Homo sapiens, UniProt P12821). In words: Peptidase selectivity: ACE, fluorogenic substrate. The class given is biochemical. Conditions: eight-point concentration–response up to 300 μM; substrate 10 μM. The essentials: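 Continuous fluorogenic assay with recombinant human ACE in artificial CSF at 37 °C. Test compound (from 30–50 mM DMSO stocks) was preincubated with enzyme for 10 min. The reaction was started with Mca-[…]Dnp)-OH (10 µM), and fluorescence (ex 320/em 405 nm) was read continuously for 20 min; n = 4.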

The target in data set [5] is Rat recombinant neurolysin (Rattus norvegicus, UniProt P42676). The experiment in a line: Hydrolysis of endogenous substrates BK and NT by Nln, LC-MS/MS. The class given is biochemical. As to conditions: compound 10 or 30 μM, Nln 0.5 nM; for hydrolysis of BK by Nln, formation of BK-(1–5): BK 20 μM; for hydrolysis of NT by Nln, formation of NT-(1–10): NT 20 μM. The essentials:
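In-house recombinant rat Nln (0.5 nM) was preincubated 10 min at 37 °C with test compound (10 or 30 µM), then given bradykinin (20 µM) for a further 10 min at 37 °C. BK-(1–5) was quantified by LC–MS/MS (water/acetonitrile with 0.1% formic acid gradient, column 40 °C) as a peak-area ratio to internal standard; n = 3.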

The next data set has as its target recombinant rat Nln (Rattus norvegicus, UniProt P42676). In words: Nln activation, continuous quenched fluorescence substrate. The class given is biochemical. Conditions: for Amax, maximum % activation achieved (95% CI): 100% = normal enzyme turnover, mean of n = 4, 95% CI in parentheses; for increase in potency over the least active hit / increase in potency over the most active hit: A50 ratio.

Sequence of human NEP (P08473 whole entry): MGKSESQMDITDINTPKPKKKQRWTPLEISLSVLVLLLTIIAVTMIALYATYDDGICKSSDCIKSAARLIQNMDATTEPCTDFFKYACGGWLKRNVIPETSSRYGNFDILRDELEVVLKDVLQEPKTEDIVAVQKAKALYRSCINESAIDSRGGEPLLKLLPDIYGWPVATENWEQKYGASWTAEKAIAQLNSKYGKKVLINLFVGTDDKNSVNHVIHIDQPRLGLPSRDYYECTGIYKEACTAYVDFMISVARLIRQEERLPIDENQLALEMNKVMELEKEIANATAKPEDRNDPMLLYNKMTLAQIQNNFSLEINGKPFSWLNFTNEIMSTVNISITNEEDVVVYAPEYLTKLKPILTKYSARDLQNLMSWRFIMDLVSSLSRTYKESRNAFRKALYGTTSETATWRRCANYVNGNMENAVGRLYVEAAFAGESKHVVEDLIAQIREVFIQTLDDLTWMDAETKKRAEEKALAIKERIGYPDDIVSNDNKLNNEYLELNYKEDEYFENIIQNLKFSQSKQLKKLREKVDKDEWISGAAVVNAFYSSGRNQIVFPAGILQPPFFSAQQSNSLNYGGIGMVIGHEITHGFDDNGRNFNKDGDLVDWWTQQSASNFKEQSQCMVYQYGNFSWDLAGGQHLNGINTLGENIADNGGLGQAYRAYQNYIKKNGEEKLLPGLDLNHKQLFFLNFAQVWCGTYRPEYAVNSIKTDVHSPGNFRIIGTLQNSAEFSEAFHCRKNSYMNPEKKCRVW
Sequence of human ACE2 (Q9BYF1 18-805): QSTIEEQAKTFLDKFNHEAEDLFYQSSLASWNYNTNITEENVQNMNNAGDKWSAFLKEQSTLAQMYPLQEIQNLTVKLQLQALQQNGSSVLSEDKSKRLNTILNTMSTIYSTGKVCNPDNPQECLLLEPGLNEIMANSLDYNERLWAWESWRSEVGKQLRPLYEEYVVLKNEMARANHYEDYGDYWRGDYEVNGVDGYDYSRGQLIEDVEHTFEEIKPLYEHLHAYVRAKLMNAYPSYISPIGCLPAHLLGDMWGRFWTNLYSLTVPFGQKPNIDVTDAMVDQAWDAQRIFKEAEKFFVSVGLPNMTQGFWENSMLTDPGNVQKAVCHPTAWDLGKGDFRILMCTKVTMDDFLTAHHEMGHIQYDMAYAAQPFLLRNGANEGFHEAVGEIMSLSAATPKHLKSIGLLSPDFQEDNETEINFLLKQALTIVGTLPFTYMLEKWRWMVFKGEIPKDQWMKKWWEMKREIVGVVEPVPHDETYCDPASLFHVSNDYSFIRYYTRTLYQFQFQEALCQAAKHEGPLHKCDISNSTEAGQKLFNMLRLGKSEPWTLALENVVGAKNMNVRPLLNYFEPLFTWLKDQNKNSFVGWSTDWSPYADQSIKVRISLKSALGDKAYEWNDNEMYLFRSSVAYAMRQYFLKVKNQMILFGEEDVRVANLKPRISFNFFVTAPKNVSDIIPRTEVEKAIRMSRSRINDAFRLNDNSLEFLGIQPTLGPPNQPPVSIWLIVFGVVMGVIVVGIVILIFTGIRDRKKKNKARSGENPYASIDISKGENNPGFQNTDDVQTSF
Sequence of human angiotensin-converting enzyme (P12821 30-1306): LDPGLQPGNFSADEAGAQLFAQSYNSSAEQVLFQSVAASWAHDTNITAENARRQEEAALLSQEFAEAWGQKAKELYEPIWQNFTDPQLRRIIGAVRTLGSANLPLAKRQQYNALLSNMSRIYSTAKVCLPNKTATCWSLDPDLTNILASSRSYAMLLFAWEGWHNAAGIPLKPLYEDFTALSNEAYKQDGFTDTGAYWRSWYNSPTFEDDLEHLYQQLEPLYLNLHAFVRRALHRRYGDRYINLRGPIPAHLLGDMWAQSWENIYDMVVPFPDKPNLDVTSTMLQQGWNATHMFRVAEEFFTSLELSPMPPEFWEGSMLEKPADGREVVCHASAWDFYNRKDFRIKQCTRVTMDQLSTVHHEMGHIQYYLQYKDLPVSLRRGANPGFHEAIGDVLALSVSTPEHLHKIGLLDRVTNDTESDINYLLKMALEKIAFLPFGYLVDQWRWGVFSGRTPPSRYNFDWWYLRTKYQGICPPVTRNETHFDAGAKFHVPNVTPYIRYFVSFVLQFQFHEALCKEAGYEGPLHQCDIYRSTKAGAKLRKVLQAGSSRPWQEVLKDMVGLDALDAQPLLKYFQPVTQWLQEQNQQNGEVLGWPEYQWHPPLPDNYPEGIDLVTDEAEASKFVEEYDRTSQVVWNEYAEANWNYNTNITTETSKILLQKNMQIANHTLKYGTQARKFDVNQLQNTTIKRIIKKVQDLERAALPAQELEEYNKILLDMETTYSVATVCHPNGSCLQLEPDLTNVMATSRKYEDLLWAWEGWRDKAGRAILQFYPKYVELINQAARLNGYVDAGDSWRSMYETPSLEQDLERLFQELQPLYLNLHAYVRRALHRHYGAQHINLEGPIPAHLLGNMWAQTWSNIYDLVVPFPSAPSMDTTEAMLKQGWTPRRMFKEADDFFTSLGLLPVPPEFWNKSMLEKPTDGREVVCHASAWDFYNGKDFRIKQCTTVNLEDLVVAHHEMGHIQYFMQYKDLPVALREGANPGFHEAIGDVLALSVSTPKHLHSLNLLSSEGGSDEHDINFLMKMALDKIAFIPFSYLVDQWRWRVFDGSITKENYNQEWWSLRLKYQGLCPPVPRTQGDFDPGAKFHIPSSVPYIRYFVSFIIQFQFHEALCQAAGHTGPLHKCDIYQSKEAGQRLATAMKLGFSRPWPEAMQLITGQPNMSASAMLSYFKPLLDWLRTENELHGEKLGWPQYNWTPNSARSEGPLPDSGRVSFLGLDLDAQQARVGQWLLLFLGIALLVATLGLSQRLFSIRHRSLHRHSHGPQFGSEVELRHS
Sequence of human TOP (P52888 whole entry): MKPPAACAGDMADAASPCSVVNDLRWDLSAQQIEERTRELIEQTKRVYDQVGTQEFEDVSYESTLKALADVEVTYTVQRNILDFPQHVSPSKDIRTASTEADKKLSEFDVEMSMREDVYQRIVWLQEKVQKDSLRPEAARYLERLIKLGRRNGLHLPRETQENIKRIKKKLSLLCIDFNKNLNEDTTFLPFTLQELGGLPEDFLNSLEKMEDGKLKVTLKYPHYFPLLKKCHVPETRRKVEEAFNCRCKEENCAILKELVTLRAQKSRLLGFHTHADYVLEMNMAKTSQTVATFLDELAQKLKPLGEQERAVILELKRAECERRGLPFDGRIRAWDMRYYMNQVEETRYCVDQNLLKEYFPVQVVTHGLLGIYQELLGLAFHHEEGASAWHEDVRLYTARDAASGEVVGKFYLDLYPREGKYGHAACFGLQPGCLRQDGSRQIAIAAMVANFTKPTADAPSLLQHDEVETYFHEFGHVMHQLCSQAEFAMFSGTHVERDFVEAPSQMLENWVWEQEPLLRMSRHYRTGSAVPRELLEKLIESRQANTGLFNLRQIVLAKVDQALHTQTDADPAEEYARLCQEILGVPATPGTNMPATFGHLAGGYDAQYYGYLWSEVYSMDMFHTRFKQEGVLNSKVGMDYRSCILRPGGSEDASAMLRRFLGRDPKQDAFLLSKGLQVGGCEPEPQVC
Sequence of Rat recombinant neurolysin (P42676 38-704): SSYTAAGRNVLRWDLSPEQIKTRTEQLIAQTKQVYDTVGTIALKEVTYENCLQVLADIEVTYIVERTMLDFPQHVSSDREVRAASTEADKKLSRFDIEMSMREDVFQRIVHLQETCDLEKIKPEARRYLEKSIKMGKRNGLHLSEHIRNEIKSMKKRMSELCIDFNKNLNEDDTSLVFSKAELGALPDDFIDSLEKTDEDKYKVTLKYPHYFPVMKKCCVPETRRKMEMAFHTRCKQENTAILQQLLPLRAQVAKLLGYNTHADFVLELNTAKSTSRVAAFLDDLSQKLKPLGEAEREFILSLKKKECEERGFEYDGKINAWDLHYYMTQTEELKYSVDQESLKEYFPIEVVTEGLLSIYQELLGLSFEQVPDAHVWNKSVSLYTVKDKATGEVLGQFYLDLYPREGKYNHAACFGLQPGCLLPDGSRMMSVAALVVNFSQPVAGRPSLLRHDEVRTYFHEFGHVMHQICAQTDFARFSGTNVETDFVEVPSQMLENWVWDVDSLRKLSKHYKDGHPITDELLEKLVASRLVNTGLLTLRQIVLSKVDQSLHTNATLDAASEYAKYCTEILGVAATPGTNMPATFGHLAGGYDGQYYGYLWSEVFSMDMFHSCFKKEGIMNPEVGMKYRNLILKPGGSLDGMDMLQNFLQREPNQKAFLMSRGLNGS
Sequence of recombinant rat Nln (P42676 38-704): as above

The compound `N[C@@H](Cc1c[nH]cn1)C(=O)NCCc1c[nH]c2ccccc12` [Compound 9d, (S)-N-(2-(1H-Indol-3-yl)ethyl)-2-amino-3-(1H-imidazol-4-yl)-propanamide] came in with a fraction unbound at 4 h, 500 ng/mL in data set [1] of 0.14 ± 0.012. Also, in [2], the apical-to-basolateral permeability (Papp A→B) at 120 min, 10 μg/mL is 17.8 ×10⁻⁶ cm/s. Further, in data set [3], the “increase in BBB permeability / brain penetration over hit compounds 1 and 4” value is listed as 4–5 fold. Also, on human TOP, the “effect on catalytic activity of TOP” value was “only exhibited inhibition at concentrations approaching 300 μM”. The “effect on catalytic activity of NEP” value on human NEP was “None of the three compounds showed appreciable inhibition”. The “effect on catalytic activity of ACE2” value at human ACE2 is given as “inhibition of ACE2 at high concentrations”. Besides, the “effect on catalytic activity of ACE” value in [4] is “inhibition of ACE at high concentration”. Besides, in data set [5], the “hydrolysis of BK by Nln, formation of BK-(1–5)” value (shortened to “hydrolysis of BK by Nln”) is listed as “enhanced hydrolysis of BK” and the “hydrolysis of NT by Nln, formation of NT-(1–10)” value (shortened to “hydrolysis of NT by Nln”) was “hydrolysis of NT by Nln was also enhanced”.

For `N[C@@H](Cc1c[nH]cn1)C(=O)NCc1cccc2ccccc12` [Compound 10c, (S)-2-Amino-3-(1H-imidazol-4-yl)-N-(naphthalen-1-ylmethyl)-propanamide], on recombinant rat Nln, the “Amax, maximum % activation achieved (95% CI)” value was 264 (256.3 to 272.6) %; the “increase in potency over the least active hit” value is on record as greater than 30 fold; the “increase in potency over the most active hit” value was greater than 10 fold. In addition, the “increase in BBB permeability / brain penetration over hit compounds 1 and 4” value in data set [3] is given as 4–5 fold. For the same compound, the “effect on catalytic activity of TOP” value on human TOP is “No appreciable inhibition”. Moreover, the “effect on catalytic activity of NEP” value on human NEP is on record as “None of the three compounds showed appreciable inhibition”. Besides, the “effect on catalytic activity of ACE2” value on human ACE2 is recorded as “no inhibition up to 300 μM”. In data set [4], the “effect on catalytic activity of ACE” value is “no inhibition at the maximum concentration tested”. Moreover, in data set [5], the “hydrolysis of BK by Nln” value is “enhanced hydrolysis of BK” and the “hydrolysis of NT by Nln” value is given as “hydrolysis of NT by Nln was also enhanced”.

As for `N[C@@H](Cc1c[nH]cn1)C(=O)Nc1cccc2cccnc12` [Compound 11a, (S)-2-Amino-3-(1H-imidazol-4-yl)-N-(quinolin-8-yl)propanamide], at recombinant rat Nln, the “Amax, maximum % activation achieved (95% CI)” value was 281.2 (266.7 to 297.1) %; the “increase in potency over the least active hit” value is listed as greater than 30 fold; the “increase in potency over the most active hit” value is reported as greater than 10 fold. Further, the “mean Amax of the two enantiomers” value at recombinant rat Nln (mean over L and D enantiomer) came to 285%. This compound also showed a fraction unbound at 4 h, 500 ng/mL in data set [1] of 0.062 ± 0.011. This compound also had a Papp A→B at 120 min, 10 μg/mL in data set [2] of 19 ×10⁻⁶ cm/s. In data set [3], the “increase in BBB permeability / brain penetration over hit compounds 1 and 4” value was 4–5 fold. Besides, the “effect on catalytic activity of TOP” value on human TOP is reported as “No appreciable inhibition”. Moreover, the “effect on catalytic activity of NEP” value on human NEP is recorded as “None of the three compounds showed appreciable inhibition”. Also, at human ACE2, the “effect on catalytic activity of ACE2” value is “inhibition of ACE2 at high concentrations”. For the same compound, the “effect on catalytic activity of ACE” value in data set [4] is recorded as “inhibition of ACE at high concentration”. In data set [5], the “hydrolysis of BK by Nln” value was “enhanced hydrolysis of BK” and the “hydrolysis of NT by Nln” value is listed as “hydrolysis of NT by Nln was also enhanced”.

In general, fraction unbound refers to free concentration divided by total concentration. The term Papp A→B denotes the apparent permeability from the apical to the basolateral side of a cell layer. High values mean fast passage, low ones slow passage.
